Non-standard residues stand in square brackets, D forms with d. Residues, ends and D or L forms follow the SMILES beside them. Ac5c = NC1(C(=O)O)CCCC1; GABA = NCCCC(=O)O
How the values were obtained:
Format in all cases: functional
Mus musculus [1] = organism: Mus musculus; assay: Compound was tested for the immunomodulatory activity in vitro expressed as stimulation index by lymphocyte transformation test at 10 ug/mL
Method in brief: (§1)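 Normal Swiss mouse splenocytes, RBCs lysed with 0.83% NH4Cl in 10 mM Tris pH 7.2, held at 5x10⁶ cells/ml in RPMI with 10% FCS. Cells cultured 72 h at 37°C in CO₂ with PHA-P mitogen and peptide (10, 1, 0.1, 0.01 µg/ml), then [³H]thymidine pulse and 18 h further incubation. Read as DPM ratio to untreated wells; triplicate runs, ±SD.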

Mus musculus [2] = organism: Mus musculus; assay: Compound was tested for the immunomodulatory activity in vitro expressed as stimulation index by lymphocyte transformation test at 0.1 ug/mL; method in brief: as §1
Mus musculus [3] = organism: Mus musculus; assay: Compound was tested for the immunomodulatory activity in vitro expressed as stimulation index by mixed lymphocyte reaction at 0.1 ug/mL
Mus musculus [4] = organism: Mus musculus; assay: Compound was tested for the immunomodulatory activity in vitro expressed as stimulation index by lymphocyte transformation test at 1 ug/mL; method in brief: as §1
Mus musculus [5] = organism: Mus musculus; assay: Compound was tested for the immunomodulatory activity in vitro expressed as stimulation index by mixed lymphocyte reaction at 1 ug/mL
Mus musculus [6] = organism: Mus musculus; assay: Compound was tested for the immunomodulatory activity in vitro expressed as stimulation index by mixed lymphocyte reaction (MLR) at 10 ug/mL
Mus musculus [7] = organism: Mus musculus; assay: Compound was tested for the immunomodulatory activity in vitro expressed as stimulation index by lymphocyte transformation test at 0.01 ug/mL; method in brief: as §1
Mus musculus [8] = organism: Mus musculus; assay: Compound was tested for the immunomodulatory activity in vitro expressed as stimulation index by mixed lymphocyte reaction 1 ug/mL
Mus musculus [9] = organism: Mus musculus; assay: Compound was tested for the immunomodulatory activity in vitro expressed as stimulation index by mixed lymphocyte reaction at 10 ug/mL

Structure (SMILES) | Stimulation index (Mus musculus [1]) | Stimulation index (Mus musculus [2]) | Stimulation index (Mus musculus [3]) | Stimulation index (Mus musculus [4]) | Stimulation index (Mus musculus [5]) | Stimulation index (Mus musculus [6]) | Stimulation index (Mus musculus [7]) | Stimulation index (Mus musculus [8]) | Stimulation index (Mus musculus [9])
CC[C@H](C)[C@H](NC(=O)CCCNC(=O)[C@@H](N)C(C)C)C(=O)N1CCC[C@H]1C(=O)N[C@@H](Cc1ccc(O)cc1)C(=O)O (H-V[GABA]IPY-OH) | 0.88 | 0.73 | 0.67 | 0.69 | 0.77 | 0.74 | 0.55 | – | –
CC[C@@H](C)[C@@H](NC(=O)[C@@H]1CCCN1C(=O)[C@H](CCC(=O)O)NC(=O)[C@@H](N)C(C)C)C(=O)N1CCC[C@H]1C(=O)N[C@H](Cc1ccc(O)cc1)C(=O)O | 1.18 | 1.08 | 0.93 | 1.22 | – | – | 0.82 | 0.75 | 0.77
CC[C@@H](C)[C@@H](NC(=O)[C@@H]1CCCN1C(=O)[C@H](CCC(=O)O)NC(=O)[C@H](C)N)C(=O)N1CCC[C@H]1C(=O)N[C@H](Cc1ccc(O)cc1)C(=O)O | 1.32 | 1.27 | 0.84 | 1.3 | 0.89 | – | 1.32 | – | 0.75
CC[C@H](C)[C@H](NC(=O)CNC(=O)CNC(=O)[C@@H](N)C(C)C)C(=O)N1CCC[C@H]1C(=O)N[C@@H](Cc1ccc(O)cc1)C(=O)O (H-VGGIPY-OH) | 1.22 | 1.03 | 0.66 | 1.15 | 0.95 | – | 0.93 | – | 0.88
CC[C@H](C)[C@H](NC(=O)C1(NC(=O)[C@H](CCC(=O)O)NC(=O)[C@@H](N)C(C)C)CCCC1)C(=O)N1CCC[C@H]1C(=O)N[C@@H](Cc1ccc(O)cc1)C(=O)O (H-VE[Ac5c]IPY-OH) | 1.1 | 0.7 | 0.65 | 1.09 | 0.86 | – | 0.69 | – | 0.62
CC[C@@H](C)[C@@H](NC(=O)[C@@H]1CCCN1C(=O)[C@@H](CCC(=O)O)NC(=O)[C@H](C)N)C(=O)N1CCC[C@H]1C(=O)N[C@H](Cc1ccc(O)cc1)C(=O)O | 1.22 | 1.57 | 0.74 | 1.4 | 0.82 | – | 1.17 | – | 0.72
CC[C@H](C)[C@H](NC(=O)[C@@H]1CCCN1C(=O)[C@H](CCC(=O)O)NC(=O)[C@@H](N)C(C)C)C(=O)N1CCC[C@H]1C(=O)N[C@@H](Cc1ccc(O)cc1)C(=O)O | 1.45 | 1.43 | 1 | 1.5 | 0.9 | – | 1.27 | – | 0.9

— ChEMBL document CHEMBL1130743, “Immunosuppressant activity in human beta-casein fragment analogs” (1998)
